ChEMBL document CHEMBL1142995, “Probing the pharmacophore of ginkgolides as glycine receptor antagonists” (J Med Chem, 2007)

How the values were obtained:
Format in all cases: cell-based
[1] = target: T1, Glycine receptor subunit alpha-1 (Homo sapiens, UniProt P23415); assay: Activity at human alpha-1GlyR expressed in HEK293 cells assessed as inhibition of 300 uM glycine-induced current by whole-cell patch clamp experiment
T1 sequence (P23415 whole entry): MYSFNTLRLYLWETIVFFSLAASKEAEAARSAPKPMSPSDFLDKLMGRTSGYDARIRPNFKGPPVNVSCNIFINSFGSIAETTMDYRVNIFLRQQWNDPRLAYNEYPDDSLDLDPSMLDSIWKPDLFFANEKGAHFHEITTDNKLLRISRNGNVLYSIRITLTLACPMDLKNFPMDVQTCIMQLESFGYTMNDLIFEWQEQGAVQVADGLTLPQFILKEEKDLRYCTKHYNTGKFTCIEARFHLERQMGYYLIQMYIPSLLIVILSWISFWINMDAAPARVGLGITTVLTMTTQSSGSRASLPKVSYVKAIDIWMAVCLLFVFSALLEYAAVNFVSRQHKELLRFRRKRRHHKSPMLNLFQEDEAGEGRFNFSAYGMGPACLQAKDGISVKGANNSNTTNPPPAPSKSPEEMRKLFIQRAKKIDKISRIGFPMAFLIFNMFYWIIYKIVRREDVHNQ

[2] = target: T1, Glycine receptor subunit alpha-1; assay: Activity at human alpha1GlyR expressed in HEK293 cells assessed as inhibition of 3000 uM glycine-induced current by whole-cell patch clamp experiment
Method in brief: (§1)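 α1 GlyR-HEK293 cells, whole-cell patch clamp. Antagonist co-applied with 30 or 3000 µM glycine by gravity perfusion. Peak current normalised to that glycine concentration alone and fitted to Hill equation for IC50 and slope. Mean with 95% CI, 5 cells per glycine concentration.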

[3] = target: T2, Glycine receptor subunit alpha-2 (Homo sapiens, UniProt P23416); assay: Activity at human alpha-2GlyR expressed in HEK293 cells by FMP assay
T2 sequence (P23416 whole entry): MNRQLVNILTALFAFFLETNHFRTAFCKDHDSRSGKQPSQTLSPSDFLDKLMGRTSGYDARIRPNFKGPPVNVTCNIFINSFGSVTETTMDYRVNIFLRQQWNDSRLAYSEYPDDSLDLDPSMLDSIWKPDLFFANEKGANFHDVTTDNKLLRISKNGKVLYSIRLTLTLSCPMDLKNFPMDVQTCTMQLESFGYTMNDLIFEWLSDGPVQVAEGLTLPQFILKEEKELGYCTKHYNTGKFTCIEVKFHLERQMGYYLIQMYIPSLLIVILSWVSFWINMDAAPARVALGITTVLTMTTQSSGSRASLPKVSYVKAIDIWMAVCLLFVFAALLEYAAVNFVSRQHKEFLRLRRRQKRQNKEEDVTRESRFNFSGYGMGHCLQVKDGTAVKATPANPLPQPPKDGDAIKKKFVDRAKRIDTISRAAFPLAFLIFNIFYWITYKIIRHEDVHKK
Method in brief: (§2)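 Stable HEK293 lines (α1: G418; α1β: G418 + hygromycin B; α2: hygromycin B) plated on poly-D-lysine 16-24 h. Loaded with FMP dye in HBSS/20 mM HEPES pH 7.4, antagonist present, 30 min at 37 °C. Fluorescence ex 530/em 560 nm read up to 1 min after glycine: 200 µM (α1, α1β) or 500 µM (α2). Duplicates, ≥3 experiments; IC50 from maximal responses.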

[4] = target: T1, Glycine receptor subunit alpha-1; assay: Activity at human alpha-1GlyR expressed in HEK293 cells assessed as inhibition of 30 uM glycine-induced current by whole-cell patch clamp experiment; method in brief: as §1
[5] = target: T1, Glycine receptor subunit alpha-1; assay: Activity at human alpha-1-beta-GlyR expressed in HEK293 cells by FMP assay; method in brief: as §2
[6] = target: T1, Glycine receptor subunit alpha-1; assay: Activity at human alpha-1GlyR expressed in HEK293 cells by FMP assay; method in brief: as §2

Question: Which IC50 [1] does the source give for `C[C@@H]1C(=O)O[C@H]2[C@H](O)[C@]34[C@@H]5OC(=O)[C@]3(O[C@@H]3OC(=O)[C@H](O)[C@@]34[C@H](C(C)(C)C)[C@H]5O)[C@@]12O` [GINKGOLIDE C] here?
Answer: 1.7 µM

Question: And the IC50 [2]?
Answer: 5.9 µM

Question: And the IC50 [3]?
Answer: 8.2 µM

Question: What about the IC50 [4] of the same molecule?
Answer: 2.4 µM

Question: And the IC50 [5]?
Answer: 2.4 µM

Question: And the IC50 [6]?
Answer: 4.7 µM
